Reference: ChEMBL document CHEMBL4813976, “Rational drug design of benzothiazole-based derivatives as potent signal transducer and activator of transcription 3 (STAT3) signaling pathway inhibitors” (Eur J Med Chem, 2021)
pIC50, pKd: −log10 of the molar value. The source made the active and inactive calls. No cut-off for these calls is given here.

Assays:
[1] = target: T1, Signal transducer and activator of transcription 3 (Homo sapiens, UniProt P40763); experiment: Inhibition of IL-6 induced STAT3 transcriptional activity in human HepG2 cells incubated for 1 hr followed by stimulation with IL-6 for 5.5 hrs by luciferase reporter gene assay; format: cell-based
Outline: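 STAT3-dependent luciferase reporter assay in HepG2 cells with IL-6 stimulation; IC50 given as mean ± SD of at least three independent experiments.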

HEL [2] = experiment: Antiproliferative activity against human HEL cells harboring JAK2 V617F mutant assessed as inhibition of cell growth incubated for 72 hrs by MTT assay; format: functional, cell-based
Outline: (§1)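 MTT proliferation assay; MDA-MB-468 grown in DMEM/F-12 and HEL in high-glucose DMEM, each with 10% FBS and penicillin/streptomycin, at 37 °C under 5% CO₂. IC50 given as mean ± SD of at least three independent experiments.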

MDA-MB-468 [3] = experiment: Antiproliferative activity against human MDA-MB-468 cells overexpressing STAT3 assessed as inhibition of cell growth incubated for 72 hrs by MTT assay; format: functional, cell-based; conditions: MDA-MB-468, 72 h; outline: as §1
MDA-MB-453 = experiment: Antiproliferative activity against human MDA-MB-453 cells expressing low levels of STAT3 assessed as inhibition of cell growth incubated for 72 hrs by MTT assay; format: functional, cell-based; conditions: MDA-MB-453, 72 h
Outline: (§2)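 MTT proliferation assay on MCF-7 and MDA-MB-453 cells; IC50 given as mean ± SD of at least two independent experiments.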

MCF7 = experiment: Antiproliferative activity against human MCF7 cells expressing low levels of STAT3 assessed as inhibition of cell growth incubated for 72 hrs by MTT assay; format: functional, cell-based; conditions: MCF7, 72 h; outline: as §2
[4] = target: T1, Signal transducer and activator of transcription 3; experiment: Inhibition of STAT3 phosphorylation at Tyr705 residue in human HEL cells expressing JAK2 V617F mutant measured after 24 hrs by Western blot analysis; format: cell-based; conditions: dose 1.25-5 µM
Outline: (§3)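 Cells were treated for 24 h, then lysed in hot 2% SDS with boiling, and protein was quantified by BCA. Lysates were run on SDS-PAGE, transferred to nitrocellulose and blocked with 3% milk in TBST. Membranes were probed overnight at 4 °C with 1:1000 antibodies to pSTAT3 Tyr705, pSTAT3 Ser727, STAT3, c-Myc, MCL-1, β-actin and GAPDH. Detection used HRP secondaries and ECL.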

[5] = target: T1, Signal transducer and activator of transcription 3; experiment: Inhibition of STAT3 phosphorylation at Ser727 residue in human HEL cells expressing JAK2 V617F mutant measured after 24 hrs by Western blot analysis; format: cell-based; conditions: dose 1.25-5 µM; outline: as §3
[6] = target: T1, Signal transducer and activator of transcription 3; experiment: Inhibition of STAT3 phosphorylation at Tyr705 residue in human MDA-MB-468 cells measured after 24 hrs by Western blot analysis; format: cell-based; conditions: dose 1.25-5 µM; outline: as §3
[7] = target: T1, Signal transducer and activator of transcription 3; experiment: Inhibition of STAT3 phosphorylation at Ser727 residue in human MDA-MB-468 cells measured after 24 hrs by Western blot analysis; format: cell-based; conditions: dose 1.25-5 µM; outline: as §3
[8] = target: T1, Signal transducer and activator of transcription 3; experiment: Inhibition of STAT3 in human HEL cells expressing JAK2 V617F mutant cells assessed as downregulation of c-Myc protein expression at 1.25 to 5 uM incubated for 24 hrs by western blot analysis; format: cell-based; conditions: dose 1.25-5 µM; outline: as §3
[9] = target: T1, Signal transducer and activator of transcription 3; experiment: Inhibition of STAT3 in human HEL cells expressing JAK2 V617F mutant cells assessed as downregulation of MCL-1 protein expression at 1.25 to 5 uM incubated for 24 hrs by western blot analysis; format: cell-based; conditions: dose 1.25-5 µM; outline: as §3
[10] = target: T1, Signal transducer and activator of transcription 3; experiment: Inhibition of STAT3 in human MDA-MB-468 cells assessed as downregulation of c-Myc protein expression at 1.25 to 5 uM incubated for 24 hrs by western blot analysis; format: cell-based; conditions: dose 1.25-5 µM; outline: as §3
[11] = target: T1, Signal transducer and activator of transcription 3; experiment: Inhibition of STAT3 in human MDA-MB-468 cells assessed as downregulation of MCL-1 protein expression at 1.25 to 5 uM incubated for 24 hrs by western blot analysis; format: cell-based; conditions: dose 1.25-5 µM; outline: as §3
[12] = target: Vascular endothelial growth factor receptor 1 (Homo sapiens) (UniProt P17948); experiment: Inhibition of VEGFR1 (unknown origin) at 1 uM by ELISA
[13] = target: Platelet-derived growth factor receptor beta (Homo sapiens) (UniProt P09619); experiment: Inhibition of PDGFRbeta (unknown origin) at 1 uM by ELISA
[14] = target: Receptor tyrosine-protein kinase erbB-2 (Homo sapiens) (UniProt P04626); experiment: Inhibition of ERBB2 (unknown origin) at 1 uM by ELISA
[15] = target: Receptor tyrosine-protein kinase erbB-4 (Homo sapiens) (UniProt Q15303); experiment: Inhibition of ERBB4 (unknown origin) at 1 uM by ELISA
[16] = target: Insulin-like growth factor 1 receptor (Homo sapiens) (UniProt P08069); experiment: Inhibition of IGF1R (unknown origin) at 1 uM by ELISA
MDA-MB-468 [17] = experiment: Induction of apoptosis in human MDA-MB-468 cells at 1.25 to 5 uM measured after 48 hrs by AnnexinV-FITC/PI staining based flow cytometry analysis; format: functional, cell-based; conditions: dose 1.25-5 µM
Outline: (§4)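 Cells were seeded overnight, then exposed to DMSO or compound for 48 h. They were washed twice in PBS and resuspended in binding buffer with Annexin V-FITC and propidium iodide. After 15 min at room temperature in the dark, cells were analysed by flow cytometry; data are representative of three independent experiments.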

HEL [18] = experiment: Induction of apoptosis in human HEL cells expressing JAK2 V617F mutant cells at 1.25 to 5 uM measured after 48 hrs by AnnexinV-FITC/PI staining based flow cytometry analysis; format: functional, cell-based; conditions: dose 1.25-5 µM; outline: as §4
MDA-MB-468 [19] = experiment: Induction of cell cycle arrest in human MDA-MB-468 cells assessed as increase in accumulation at G2/M phase after 48 hrs by PI/RNase staining based flow cytometry; format: functional; conditions: dose 1.25-5 µM
Outline: (§5)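 Cells were seeded overnight, then exposed to DMSO or increasing compound concentrations for 48 h. They were fixed in ice-cold 80% ethanol overnight, stained with PI containing RNase for 30 min at 37 °C, and analysed by flow cytometry.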

HEL [20] = experiment: Induction of cell cycle arrest in human HEL cells expressing JAK2 V617F mutant cells assessed as increase in accumulation at G2/M phase after 48 hrs by PI/RNase staining based flow cytometry; format: functional; conditions: dose 1.25-5 µM; outline: as §5
MDA-MB-468 [21] = experiment: Induction of cell cycle arrest in human MDA-MB-468 cells assessed as decrease in accumulation at G1 phase after 48 hrs by PI/RNase staining based flow cytometry; format: functional; conditions: dose 1.25-5 µM; outline: as §5
HEL [22] = experiment: Induction of cell cycle arrest in human HEL cells expressing JAK2 V617F mutant cells assessed as decrease in accumulation at G1 phase after 48 hrs by PI/RNase staining based flow cytometry; format: functional; conditions: dose 1.25-5 µM; outline: as §5
[23] = target: T1, Signal transducer and activator of transcription 3; experiment: Binding affinity to His-tagged STAT3-SH2 domain (127 to 722 residues) (unknown origin) by surface plasmon resonance analysis
Outline: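 SPR on a Biacore T200 with STAT3 SH2 domain. Analytes were run as concentration series, and KD was taken as the equilibrium constant.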

[24] = target: T1, Signal transducer and activator of transcription 3; experiment: Displacement of 5'-FAM-GpYLPQTV-NH2 from His-tagged STAT3-SH2 domain (127 to 722 residues) (unknown origin) assessed as binding rate at 100 uM […] by fluorescence polarization assay; conditions: time 90.0 min
[25] = target: T1, Signal transducer and activator of transcription 3; experiment: Displacement of 5'-FAM-GpYLPQTV-NH2 from His-tagged STAT3-SH2 domain (127 to 722 residues) (unknown origin) assessed as binding rate at 50 uM […] by fluorescence polarization assay; conditions: time 90.0 min
[26] = target: T1, Signal transducer and activator of transcription 3; experiment: Displacement of 5'-FAM-GpYLPQTV-NH2 from His-tagged STAT3-SH2 domain (127 to 722 residues) (unknown origin) assessed as binding rate at 20 uM […] by fluorescence polarization assay; conditions: time 90.0 min
HEL [27] = experiment: Effect on STAT3 expression in human HEL cells expressing JAK2 V617F mutant at 1.25 to 5 uM measured after 24 hrs by Western blot analysis; format: functional, cell-based; conditions: dose 1.25-5 µM; outline: as §3
MDA-MB-468 [28] = experiment: Effect on STAT3 expression in human MDA-MB-468 cells at 1.25 to 5 uM measured after 24 hrs by Western blot analysis; format: functional, cell-based; conditions: dose 1.25-5 µM; outline: as §3

T1 sequence (P40763 whole entry): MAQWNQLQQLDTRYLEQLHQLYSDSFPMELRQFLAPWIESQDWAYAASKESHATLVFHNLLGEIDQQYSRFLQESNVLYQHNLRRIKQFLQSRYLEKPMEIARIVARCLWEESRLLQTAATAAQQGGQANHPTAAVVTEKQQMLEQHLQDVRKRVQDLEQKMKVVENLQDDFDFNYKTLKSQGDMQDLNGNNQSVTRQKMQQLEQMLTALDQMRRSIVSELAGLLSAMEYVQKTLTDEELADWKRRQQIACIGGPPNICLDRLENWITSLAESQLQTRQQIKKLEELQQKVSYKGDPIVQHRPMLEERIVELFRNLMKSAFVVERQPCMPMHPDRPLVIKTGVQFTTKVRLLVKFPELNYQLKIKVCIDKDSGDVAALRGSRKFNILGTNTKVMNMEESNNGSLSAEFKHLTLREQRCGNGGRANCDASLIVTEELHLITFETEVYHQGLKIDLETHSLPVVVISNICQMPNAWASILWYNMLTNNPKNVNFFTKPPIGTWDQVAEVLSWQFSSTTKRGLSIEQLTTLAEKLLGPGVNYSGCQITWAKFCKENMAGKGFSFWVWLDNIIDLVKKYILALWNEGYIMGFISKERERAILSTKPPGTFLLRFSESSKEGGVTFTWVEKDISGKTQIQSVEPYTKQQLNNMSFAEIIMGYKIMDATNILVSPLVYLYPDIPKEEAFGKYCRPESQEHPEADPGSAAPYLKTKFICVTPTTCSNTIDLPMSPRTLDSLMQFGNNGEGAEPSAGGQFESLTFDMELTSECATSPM
Sequence of Receptor tyrosine-protein kinase erbB-4 (Homo sapiens) (Q15303 whole entry): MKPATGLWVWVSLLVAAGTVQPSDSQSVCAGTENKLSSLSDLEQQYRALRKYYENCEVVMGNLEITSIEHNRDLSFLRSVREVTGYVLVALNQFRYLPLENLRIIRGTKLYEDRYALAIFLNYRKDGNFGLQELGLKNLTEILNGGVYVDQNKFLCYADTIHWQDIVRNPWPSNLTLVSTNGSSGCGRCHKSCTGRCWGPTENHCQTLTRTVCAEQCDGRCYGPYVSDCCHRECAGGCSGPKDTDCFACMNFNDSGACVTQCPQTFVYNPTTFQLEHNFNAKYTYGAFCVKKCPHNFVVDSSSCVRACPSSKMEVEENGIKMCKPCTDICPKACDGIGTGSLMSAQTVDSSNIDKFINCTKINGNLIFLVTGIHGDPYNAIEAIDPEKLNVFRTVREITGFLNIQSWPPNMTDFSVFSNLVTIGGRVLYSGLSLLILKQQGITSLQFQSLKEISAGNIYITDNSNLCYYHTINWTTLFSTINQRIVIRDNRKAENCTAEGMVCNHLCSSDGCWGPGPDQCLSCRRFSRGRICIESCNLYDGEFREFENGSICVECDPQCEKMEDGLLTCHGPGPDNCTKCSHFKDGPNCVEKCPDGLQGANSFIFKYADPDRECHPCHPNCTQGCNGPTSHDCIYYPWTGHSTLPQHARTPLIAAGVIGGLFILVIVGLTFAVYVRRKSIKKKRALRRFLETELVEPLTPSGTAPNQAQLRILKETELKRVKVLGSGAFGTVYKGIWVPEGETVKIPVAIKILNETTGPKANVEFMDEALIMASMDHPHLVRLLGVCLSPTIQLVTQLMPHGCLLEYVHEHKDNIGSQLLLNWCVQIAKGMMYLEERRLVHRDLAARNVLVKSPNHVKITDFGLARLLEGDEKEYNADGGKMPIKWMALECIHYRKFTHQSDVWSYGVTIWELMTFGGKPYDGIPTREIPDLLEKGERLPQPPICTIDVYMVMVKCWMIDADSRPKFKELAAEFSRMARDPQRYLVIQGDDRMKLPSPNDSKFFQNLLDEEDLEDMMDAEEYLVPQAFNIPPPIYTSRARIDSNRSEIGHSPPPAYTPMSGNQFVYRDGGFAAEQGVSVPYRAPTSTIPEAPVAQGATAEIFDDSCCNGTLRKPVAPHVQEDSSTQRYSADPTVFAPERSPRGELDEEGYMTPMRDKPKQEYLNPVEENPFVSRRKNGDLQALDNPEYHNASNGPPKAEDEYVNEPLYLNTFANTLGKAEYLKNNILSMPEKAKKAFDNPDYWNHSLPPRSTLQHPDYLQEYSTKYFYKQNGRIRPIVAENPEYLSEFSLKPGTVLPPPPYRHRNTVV
Sequence of Receptor tyrosine-protein kinase erbB-2 (Homo sapiens) (P04626 whole entry): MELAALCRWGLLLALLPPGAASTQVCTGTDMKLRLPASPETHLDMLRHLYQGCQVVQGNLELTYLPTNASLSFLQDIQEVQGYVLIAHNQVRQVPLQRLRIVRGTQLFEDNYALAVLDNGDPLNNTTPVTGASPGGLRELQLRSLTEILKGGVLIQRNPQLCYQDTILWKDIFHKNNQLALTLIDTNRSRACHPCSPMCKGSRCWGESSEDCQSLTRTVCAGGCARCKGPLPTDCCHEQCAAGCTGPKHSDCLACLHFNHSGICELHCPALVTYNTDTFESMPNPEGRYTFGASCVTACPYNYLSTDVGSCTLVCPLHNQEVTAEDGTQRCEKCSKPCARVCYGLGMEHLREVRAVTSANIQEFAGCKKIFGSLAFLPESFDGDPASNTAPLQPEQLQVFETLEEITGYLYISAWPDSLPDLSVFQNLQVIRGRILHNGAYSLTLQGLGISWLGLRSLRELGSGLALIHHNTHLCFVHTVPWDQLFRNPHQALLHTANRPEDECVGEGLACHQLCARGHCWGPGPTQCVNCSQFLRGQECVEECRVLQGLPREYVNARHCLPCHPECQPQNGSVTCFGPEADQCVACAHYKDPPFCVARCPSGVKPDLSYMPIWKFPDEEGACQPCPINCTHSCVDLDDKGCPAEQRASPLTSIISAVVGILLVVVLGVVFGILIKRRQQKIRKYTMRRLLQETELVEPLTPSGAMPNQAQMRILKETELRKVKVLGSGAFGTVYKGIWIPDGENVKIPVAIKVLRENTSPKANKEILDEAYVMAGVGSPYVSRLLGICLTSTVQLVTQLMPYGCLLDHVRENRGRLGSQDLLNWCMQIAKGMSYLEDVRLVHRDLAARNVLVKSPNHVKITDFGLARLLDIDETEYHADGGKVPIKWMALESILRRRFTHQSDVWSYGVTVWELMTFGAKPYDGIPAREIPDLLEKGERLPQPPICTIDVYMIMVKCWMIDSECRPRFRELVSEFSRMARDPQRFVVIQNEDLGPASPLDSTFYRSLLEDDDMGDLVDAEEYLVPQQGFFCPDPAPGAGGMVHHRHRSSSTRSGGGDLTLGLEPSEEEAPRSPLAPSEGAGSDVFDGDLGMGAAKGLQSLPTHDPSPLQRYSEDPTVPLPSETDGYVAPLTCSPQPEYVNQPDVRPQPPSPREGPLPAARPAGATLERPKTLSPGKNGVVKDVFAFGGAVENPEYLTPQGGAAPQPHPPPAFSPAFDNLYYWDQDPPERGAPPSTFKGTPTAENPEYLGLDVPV
Sequence of Vascular endothelial growth factor receptor 1 (Homo sapiens) (P17948 whole entry): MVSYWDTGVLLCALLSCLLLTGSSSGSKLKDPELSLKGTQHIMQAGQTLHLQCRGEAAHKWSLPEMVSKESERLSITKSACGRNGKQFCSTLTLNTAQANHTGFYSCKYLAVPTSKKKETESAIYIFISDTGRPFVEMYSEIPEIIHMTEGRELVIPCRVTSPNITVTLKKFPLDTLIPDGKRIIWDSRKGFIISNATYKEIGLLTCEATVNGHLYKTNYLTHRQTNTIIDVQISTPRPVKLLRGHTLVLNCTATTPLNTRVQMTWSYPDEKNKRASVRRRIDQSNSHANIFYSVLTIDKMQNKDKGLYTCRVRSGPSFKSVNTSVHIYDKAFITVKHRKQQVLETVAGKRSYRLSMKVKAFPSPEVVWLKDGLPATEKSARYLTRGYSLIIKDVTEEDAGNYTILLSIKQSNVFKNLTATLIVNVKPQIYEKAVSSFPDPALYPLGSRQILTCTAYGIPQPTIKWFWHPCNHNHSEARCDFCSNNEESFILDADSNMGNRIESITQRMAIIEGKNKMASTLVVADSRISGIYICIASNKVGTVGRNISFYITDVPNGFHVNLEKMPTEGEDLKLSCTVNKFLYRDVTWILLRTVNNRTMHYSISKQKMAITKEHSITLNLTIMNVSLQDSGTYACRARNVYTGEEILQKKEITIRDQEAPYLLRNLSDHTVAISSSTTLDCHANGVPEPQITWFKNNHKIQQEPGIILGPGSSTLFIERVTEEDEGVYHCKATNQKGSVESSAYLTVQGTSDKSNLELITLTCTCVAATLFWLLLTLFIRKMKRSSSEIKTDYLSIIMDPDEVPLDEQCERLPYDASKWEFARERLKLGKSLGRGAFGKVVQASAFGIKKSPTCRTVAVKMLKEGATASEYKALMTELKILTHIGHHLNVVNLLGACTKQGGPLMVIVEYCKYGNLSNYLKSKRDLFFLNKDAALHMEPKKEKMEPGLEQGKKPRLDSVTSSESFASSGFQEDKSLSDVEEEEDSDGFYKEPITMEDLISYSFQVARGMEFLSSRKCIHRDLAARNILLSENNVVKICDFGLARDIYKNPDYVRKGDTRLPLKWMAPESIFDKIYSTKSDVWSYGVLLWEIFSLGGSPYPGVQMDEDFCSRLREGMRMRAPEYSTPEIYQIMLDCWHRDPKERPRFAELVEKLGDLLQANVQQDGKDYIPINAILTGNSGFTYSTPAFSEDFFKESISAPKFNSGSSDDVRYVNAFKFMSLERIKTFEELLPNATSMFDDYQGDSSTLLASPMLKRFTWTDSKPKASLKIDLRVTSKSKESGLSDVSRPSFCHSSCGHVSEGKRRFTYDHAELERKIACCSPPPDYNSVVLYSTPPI

Row | SMILES | pIC50 [1] | pIC50 (HEL [2]) | pIC50 (MDA-MB-468 [3]) | pIC50 (MDA-MB-453) | pIC50 (MCF7) | inhibition [4] | inhibition [5] | inhibition [6] | inhibition [7] | inhibition [8] | inhibition [9] | inhibition [10] | inhibition [11] | inhibition [12] [%] | inhibition [13] [%] | inhibition [14] [%] | inhibition [15] [%] | inhibition [16] [%] | Activity (MDA-MB-468 [17]) | Activity (HEL [18]) | other results
1 | CCCC(C)Oc1ccc(C(=O)Nc2ccc3nc(SCC(=O)N[C@@H](C)c4ccccc4)sc3c2)c(OC)c1C (stereo not given in full) | 6.80 | 5.62 | 5.98 | < 4.70 | < 4.70 | Dose-Dependent Effect | Dose-Dependent Effect | Dose-Dependent Effect | Dose-Dependent Effect | Active | Active | Active | Active | 0 | 0 | 5.2 | 0 | 0 | Active | Active | Activity (MDA-MB-468 [19]): Dose-Dependent Effect; Activity (HEL [20]): Dose-Dependent Effect; Activity (MDA-MB-468 [21]): Dose-Dependent Effect; Activity (HEL [22]): Dose-Dependent Effect; pKd [23]: 7.20; Activity [24]: < 10%; Activity [25]: < 10%; Activity [26]: < 10%; Activity (HEL [27]): inactive; Activity (MDA-MB-468 [28]): inactive
2 | CCCC(C)Oc1ccc(C(=O)Nc2ccc3nc(SCC(=O)N[C@@H](C)c4ccc(OC)cc4)sc3c2)c(OC)c1C (stereo not given in full) | 7.17 | 5.95 | 6.60 | < 4.70 | < 4.70 | Dose-Dependent Effect | Dose-Dependent Effect | Dose-Dependent Effect | Dose-Dependent Effect | Active | Active | Active | Active | 0 | 0 | 9.6 | 0 | 0 | Active | Active | Activity (MDA-MB-468 [19]): Dose-Dependent Effect; Activity (HEL [20]): Dose-Dependent Effect; Activity (MDA-MB-468 [21]): Dose-Dependent Effect; Activity (HEL [22]): Dose-Dependent Effect; pKd [23]: 7.28; Activity [24]: < 10%; Activity [25]: < 10%; Activity [26]: < 10%; Activity (HEL [27]): inactive; Activity (MDA-MB-468 [28]): inactive
